Experimental data reported in ChEMBL document CHEMBL1955767, “Synthesis and biological evaluation of piperidine-substituted triazine derivatives as HIV-1 non-nucleoside reverse transcriptase inhibitors” (Eur J Med Chem, 2012).
Where a name gives a salt, the structure may show the parent alone. Active and inactive are the calls of the source. The calls are words filed in the database; no cut-off is given here.

Key:
[1] = Cytotoxicity against human MT4 cells after 5 days by MTT assay; format: cell-based
Outline: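 Mock-infected MT-4 cells (6×10^5 cells/mL) received serial fivefold compound dilutions in triplicate, run in parallel with the infected series. After 5 days, viability measured by MTT formazan absorbance at 540 and 690 nm, using the median OD of three wells.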

[2] = Selectivity index, ratio of CC50 for human MT4 cells to EC50 for HIV1 3B; format: toxicity, cell-based; conditions: read-out: Ratio CC50/EC50
Outline: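 Ratio CC50/EC50, both taken from the same 5-day MTT run in MT-4 cells. CC50 is from mock-infected wells.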

[3] = tested on: Human immunodeficiency virus 1; test: Antiviral activity against HIV1 3B infected in human MT4 cells assessed as protection against virus-induced cytotoxicity after 5 days by MTT assay; format: functional, organism-based; conditions: Human immunodeficiency virus 1, 3B, MT4, 120 h
Outline: (§1)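 MT-4 cells (6×10^5 cells/mL) infected with HIV-1 IIIB or HIV-2 ROD at 100–300 CCID50. Compounds added at 10× stock as serial fivefold dilutions in triplicate, with untreated infected and mock-infected controls run alongside. Viability read by MTT reduction at 540 and 690 nm 5 days post-infection, using the median OD of three wells.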

[4] = tested on: Human immunodeficiency virus 2; test: Antiviral activity against HIV2 ROD infected in human MT4 cells assessed as inhibition of viral replication; format: functional, organism-based; conditions: ISOLATE ROD; outline: as §1
[5] = tested on: Human immunodeficiency virus 1; test: Antiviral activity against HIV1 expressing reverse transcriptase K103N/Y181C mutant infected in human MT4 cells assessed as protection against virus-induced cytotoxicity after 5 days by MTT assay; format: functional, organism-based; conditions: Human immunodeficiency virus 1, MT4, 120 h
Outline: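 MT-4 cells, in exponential growth, pelleted and resuspended at 6×10^5 cells/mL, then infected or mock-infected. Compound added at start as serial fivefold dilutions in triplicate wells. Viability read by MTT reduction to formazan at 540 and 690 nm after 5 days.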

[6] = target: Human immunodeficiency virus type 1 reverse transcriptase (Human immunodeficiency virus 1, UniProt Q72547); test: Inhibition of HIV1 reverse transcriptase assessed as incorporation of biotin-dUTP into poly(rA)-oligo(dT)
Outline: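 ELISA-format RT kit with a poly(rA)-oligo(dT) homopolymer template/primer bound to the plate. Wild-type HIV-1 RT activity measured as biotin-dUTP incorporation into the template.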

| SMILES | CC50 at 120 h [1] [µM] | selectivity ratio [2] | EC50 [3] [µM] | Activity [4] | EC50 [5] [µM] | IC50 [6] [µM] |
| --- | --- | --- | --- | --- | --- | --- |
| COc1ccc(CN2CCC(Nc3nc(Nc4c(C)cc(C)cc4C)nc(OC)n3)CC2)cc1 | 19.8 | 2040 | 0.0097 | inactive | 7.4 | – |
| CNc1nc(Nc2c(C)cc(C)cc2C)nc(NC2CCN(Cc3ccc([N+](=O)[O-])cc3)CC2)n1 | 10.2 | 1230 | 0.0082 | inactive | ≥ 2.6 | – |
| CNc1nc(Nc2c(C)cc(C)cc2C)nc(NC2CCN(Cc3ccccc3C#N)CC2)n1 | 24.7 | 2500 | 0.0099 | inactive | 4.6 | – |
| CNc1nc(Nc2c(C)cc(C)cc2C)nc(NC2CCN(Cc3ccc(OC)cc3)CC2)n1 | 22.1 | 2310 | 0.0095 | inactive | 5.8 | – |
| Cc1cn([C@H]2C[C@H](N=[N+]=[N-])[C@@H](CO)O2)c(=O)[nH]c1=O [ZIDOVUDINE] | 250 | 12200 | 0.0206 | – | 0.0086 | – |
| CC(C)Nc1cccnc1N1CCN(C(=O)c2cc3cc(NS(C)(=O)=O)ccc3[nH]2)CC1 [DELAVIRDINE MESYLATE] | > 36.2 | > 1100 | 0.0326 | – | > 36.2 | – |
| Cc1ccnc2c1NC(=O)c1cccnc1N2C1CC1 [NEVIRAPINE] | > 15 | – | 0.0901 | – | 11.2 | – |
| CNc1nc(Nc2c(C)cc(C)cc2C)nc(NC2CCN(Cc3ccc(C#N)cc3)CC2)n1 | 10 | 1190 | 0.0085 | inactive | 1.3 | – |
| O=C1Nc2ccc(Cl)cc2[C@@](C#CC2CC2)(C(F)(F)F)O1 [EFAVIRENZ] | > 6.3 | > 1190 | – | – | 0.57 | – |
| CNc1nc(Nc2c(C)cc(C)cc2C)nc(NC2CCN(Cc3cccc(C#N)c3)CC2)n1 | 23 | 3240 | 0.007 | inactive | 4.6 | 1.97 |
| COc1nc(Nc2c(C)cc(C)cc2C)nc(NC2CCN(Cc3ccccc3C#N)CC2)n1 | 28 | 1460 | 0.0192 | inactive | 6.7 | – |
| Cc1cc(C#N)cc(C)c1Oc1nc(Nc2ccc(C#N)cc2)nc(N)c1Br [ETRAVIRINE] | > 4.6 | – | – | – | 0.026 | – |
| CNc1nc(Nc2c(C)cc(C)cc2C)nc(NC2CCN(Cc3ccc(F)cc3)CC2)n1 | 25.6 | 2880 | 0.0102 | inactive | 4.9 | – |
| COc1nc(Nc2c(C)cc(C)cc2C)nc(NC2CCN(Cc3ccc(C#N)cc3)CC2)n1 | 14.6 | 1600 | 0.0092 | inactive | 1.6 | 1.77 |
| COc1nc(Nc2c(C)cc(C)cc2C)nc(NC2CCN(C(=O)c3ccc(C(=O)O)cc3)CC2)n1 | ≥ 149 | ≥ 4 | 36.2 | inactive | > 149 | – |
| COc1nc(Nc2c(C)cc(C)cc2C)nc(NC2CCN(Cc3ccc([N+](=O)[O-])cc3)CC2)n1 | 15.4 | 1640 | 0.0094 | inactive | ≥ 6.1 | – |
| COc1nc(Nc2c(C)cc(C)cc2C)nc(NC2CCN(Cc3cccc(C#N)c3)CC2)n1 | 23.5 | 2380 | 0.0098 | inactive | 4.6 | – |
| CNc1nc(Nc2c(C)cc(C)cc2C)nc(NC2CCN(C(=O)c3ccccc3)CC2)n1 | 30.9 | 132 | 0.224 | inactive | > 30.9 | – |
| COc1nc(Nc2c(C)cc(C)cc2C)nc(NC2CCN(Cc3ccccc3)CC2)n1 | 28.6 | 2510 | 0.0113 | inactive | 4.8 | – |
| COc1nc(Nc2c(C)cc(C)cc2C)nc(NC2CCN(Cc3ccc(F)cc3)CC2)n1 | 24.7 | 2140 | 0.0115 | inactive | 6.5 | – |
| COc1nc(Nc2c(C)cc(C)cc2C)nc(NC2CCN(C(=O)c3ccccc3)CC2)n1 | 28.8 | 16 | 1.79 | inactive | > 28.8 | – |
| COc1nc(Nc2c(C)cc(C)cc2C)nc(NC2CCN(C(=O)c3ccc(O)cc3)CC2)n1 | 121 | 73 | 1.66 | inactive | > 121 | – |
| CNc1nc(Nc2c(C)cc(C)cc2C)nc(NC2CCN(C(=O)c3ccc([N+](=O)[O-])cc3)CC2)n1 | 33.2 | 18 | 1.79 | inactive | > 33.2 | – |
| Nc1ccn([C@H]2CC[C@@H](CO)O2)c(=O)n1 [ZALCITABINE] | > 94.7 | > 93 | 1.04 | – | – | – |
| CNc1nc(Nc2c(C)cc(C)cc2C)nc(NC2CCN(C(=O)c3ccc(O)cc3)CC2)n1 | 55.4 | 60 | 0.932 | inactive | > 55.4 | – |
| CNc1nc(Nc2c(C)cc(C)cc2C)nc(NC2CCN(Cc3ccccc3)CC2)n1 | 28.4 | 3190 | 0.0088 | inactive | 5 | 2.46 |
| COc1nc(Nc2c(C)cc(C)cc2C)nc(NC2CCN(C(=O)c3ccc([N+](=O)[O-])cc3)CC2)n1 | ≥ 25.2 | ≥ 6 | 4.37 | inactive | > 25.2 | – |
| CNc1nc(Nc2c(C)cc(C)cc2C)nc(NC2CCN(C(=O)c3ccc(C(=O)O)cc3)CC2)n1 | ≥ 255 | ≥ 2 | ≥ 127 | inactive | > 255 | – |
